Assay outcomes: PubChem, The Scripps Research Institute Molecular Screening Center
Rows were chosen to be rich in hits. Some 1.8% of all compounds tested hit in one or more screens of this group.
CHRM5 PAM: CHRM5 positive allosteric modulation | hit rate 0.3% among 360,000 | P08912 | AID 624038 | CHO-K1 hM5, Fluo-8 calcium, ACh EC20 PAM; 0% = ACh EC20, 100% = ACh EC100 | activation, % at 3 µM;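 active = activation above the run cutoff, the mean activation of all test compounds plus 3 SD, cut at about 18% in these data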
Target sequence (P08912 whole entry, looked up): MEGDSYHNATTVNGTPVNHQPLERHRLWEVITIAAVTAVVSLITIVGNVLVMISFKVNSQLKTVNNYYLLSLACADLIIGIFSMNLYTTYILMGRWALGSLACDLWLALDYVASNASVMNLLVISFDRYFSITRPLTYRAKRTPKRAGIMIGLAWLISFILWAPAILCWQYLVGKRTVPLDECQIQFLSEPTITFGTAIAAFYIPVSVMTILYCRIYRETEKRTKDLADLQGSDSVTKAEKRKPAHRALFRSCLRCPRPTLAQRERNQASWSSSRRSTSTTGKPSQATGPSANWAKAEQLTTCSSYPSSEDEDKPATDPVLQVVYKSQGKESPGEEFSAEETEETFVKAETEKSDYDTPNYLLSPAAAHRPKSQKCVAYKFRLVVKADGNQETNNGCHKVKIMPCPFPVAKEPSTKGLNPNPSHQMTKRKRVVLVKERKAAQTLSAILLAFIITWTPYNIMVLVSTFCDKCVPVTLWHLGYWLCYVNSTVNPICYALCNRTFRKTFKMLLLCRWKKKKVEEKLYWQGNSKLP
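Replicates: One well per compound, no replicates | System: Human M5 receptor in CHO-K1 cells | Benchmarks: Low control EC20 acetylcholine (0%), high control EC100 acetylcholine (100%) | Probe or stimulus: Acetylcholine, EC20 level | Times: Fluo-8 loading 80 min at 37 °C plus 30 min room temperature | Signal: Intracellular calcium via Fluo-8 fluorescence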
CHRM5 agonist: CHRM5 agonism in calcium assay | P08912 | CHO-K1 hM5 cells, Fluo-8 calcium fluorescence; 0% DMSO wells, 100% maximal acetylcholine response | activation, % at 3 µM | hit rate 0.19% among 360,000;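 active = activation above the run's mean over test compounds plus 3 SD, cut at about 23% in these data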;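 also: signal is peak over basal fluorescence ratio across the kinetic read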
CHRM4 PAM: potentiates acetylcholine response at human M4 receptor. P08173. CHO-K1 hM4/Gqi5, Fluo-8 calcium fluorescence, ACh EC20; 0% = ACh EC20, 100% = maximal ACh. activation, % at 3 µM. hit rate 0.4% among 360,000. AID 624126;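 active = activation above its plate's cutoff, the mean activation of sample wells plus 3 SD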
CHRM4 agonist: CHRM4 agonism in calcium assay; CHO-K1 hM4/Gqi5, Fluo-8 calcium fluorescence; vehicle 0%, full acetylcholine response 100%; activation, % at 3 µM; hit rate 0.14% among 360,000;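 active = activation above the run mean over all test wells plus 3 SD, cut at about 32% in these data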;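 also: peak over basal fluorescence ratio per well then scaled between controls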
M5 antag: CHRM5 antagonism in calcium assay. P08912. CHO-hM5 cells, Fluo-8 calcium fluorescence, ACh EC80. inhibition, % at 3 µM. hit rate 0.59% among 360,000. AID 624040;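 active = inhibition above a per-plate cutoff, the mean of that plate's test compounds plus 3 SD, cut at about 27% in these data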
M4 antag: antagonists of human muscarinic M4 receptor (CHRM4). P08173. hit rate 0.73% among 360,000. CHO-hM4 cells, ACh EC80, Fluo-8 calcium fluorescence. inhibition, % at 3 µM;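 active = inhibition above its plate's cutoff, the mean inhibition of sample wells plus 3 SD, cut at about 27% in these data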
Numbers stand for hits; – = inactive; ! = not active in a repeat.

SMILES	CHRM5 PAM	CHRM5 agonist	CHRM4 PAM	CHRM4 agonist	M5 antag	M4 antag
CS(=O)(=O)Nc1ccccc1C(=O)NCc1ccccc1Cl	–	–	–	–	–	–
O=S(=O)(CCN1CCN(C(c2ccccc2)c2ccccc2)CC1)C(F)(F)F	–	–	–	–	44.8	47.7
CCC(C)(C(=O)Nc1c(C)cccc1C)N(C)C(=O)c1ccc2ccccc2n1 (stereo unspecified)	–	–	–	–	–	37
CC(C)(C)C(=O)NC(=S)NNC(=O)c1ccc(Cl)cc1Cl	–	98	–	139	36	44
CCc1ccc(C2CC(=O)N3CN(c4ccccc4)CSC3=C2C#N)cc1 (stereo unspecified)	–	–	–	–	–	–
CCCN(CC(=O)Nc1ccccc1C)C(=O)c1ccc(N2CCCC(C)C2)c([N+](=O)[O-])c1 (stereo unspecified)	–	–	–	–	–	–
CCn1c(C(=O)O)c(S(=O)(=O)c2ccc(Cl)cc2)c2ccccc21	–	–	–	–	–	–
O=C(NCCO[N+](=O)[O-])c1cccnc1	–	–	–	–	37.7	73.6
CCCCOC(=O)/C=C/c1c(C)[nH]c(=O)[nH]c1=O	–	–	22.3	–	–	–
CC(C)(C)c1ccc(COc2ccsc2C(=O)O)cc1	–	–	–	–	–	–
O=c1ccn([C@@H]2O[C@H](CNCc3ccccc3OCc3ccc(Cl)cc3Cl)[C@@H](O)[C@H]2O)c(=O)[nH]1	–	–	–	–	–	–
C=CCn1c(SCc2ccc(C(=O)Nc3nccs3)cc2)nnc1-c1ccc(C)c(Cl)c1	–	–	–	–	27	–
O=C(NC1CCCC1)C(c1ccccc1)n1c(-c2cccs2)nc2ccccc21 (stereo unspecified)	–	–	–	–	–	–
O=S(=O)(c1ccc(Cl)cc1)N1CCCC1c1nc2ccccc2s1 (stereo unspecified)	–	–	–	–	–	–
O=C(NC1CCCC1)C(c1ccccc1)n1c(-c2cccc3ccccc23)nc2ccccc21 (stereo unspecified)	–	–	–	–	–	74
CC(NC(=O)COC(=O)c1ccccc1SCC(=O)N1CCCC1)c1ccccc1 (stereo unspecified)	–	–	–	–	–	–
O=C(COC(=O)CCS(=O)(=O)c1ccccc1)Nc1ccc(N2CCCCC2)cc1	–	–	23	–	–	–
COC(=O)C(Cc1ccccc1)NC(=O)C12CC3CC(CC(C3)C1)C2 (stereo unspecified)	–	–	21.9	–	–	–
CC1(C)CC(C(CCN(Cc2ccccc2)C(=O)c2ccco2)c2ccc(F)cc2)CCO1 (stereo unspecified)	–	–	–	–	–	26.6
C(C#CCCCCCCCCC[n+]1ccccc1)#CCCCCCCCCC[n+]1ccccc1	–	–	–	–	98.7	91.6
O=C(NCCCNC(=O)c1cnccn1)c1ccc(Cl)cc1	–	–	–	–	–	–
Cc1cccc(C)c1-n1cccc1/C=C1\SC(=S)N(c2cccc(C(=O)O)c2)C1=O	–	–	–	–	–	–
COC(C[C@@H]1O[C@H]1C(=O)COCc1ccccc1)OC	–	–	25	–	–	–
Cc1[nH]c(C)c(S(=O)(=O)NCc2ccc(N(C)C)cc2)c1C(=O)N1CCCC1	–	–	18	–	–	–
Cc1c(CCOC(=O)c2cc([N+](=O)[O-])cc([N+](=O)[O-])c2)sc[n+]1CC(=O)c1ccc(Br)cc1	–	–	–	–	–	29
SMILES	CHRM5 PAM	CHRM5 agonist	CHRM4 PAM	CHRM4 agonist	M5 antag	M4 antag
O=C(CCCCCn1c(=S)[nH]c2ccc(Br)cc2c1=O)NCC1CCCO1 (stereo unspecified)	–	–	–	–	–	–
O=S(=O)(Cc1ccccc1)N1CCN(C/C=C/c2ccccc2)CC1	–	–	–	–	–	–
CCCCN1C(=O)C(CC(=O)NC2CCCC2)CC(C(=O)N2CCCCCC2)=C1C (stereo unspecified)	–	–	–	–	–	–
Cc1cc(C)n(S(=O)(=O)c2ccc(C(C)(C)C)cc2)n1	–	–	–	–	–	29.1
CCCOc1ccc2c(c1)C(=NN=C(N)N)c1cc(OCCC)ccc1-2	–	–	28.4	–	–	–
CN(C)CCCN1c2ccccc2CCc2ccc(Cl)cc21	–	–	–	–	92.0	72.2
c1ccc2cc(N3CCCCC3)ccc2c1	–	–	–	–	–	–
COc1ccc(CCNC(=O)CN2C(=O)NC(c3ccccc3)(c3ccccc3)C2=O)cc1	–	–	–	–	–	–
CCOC(=O)C1=C(C)OC(N)=C(C#N)C1c1cccc(C)c1 (stereo unspecified)	–	–	–	–	–	–
O=C(NCCN1CCC(n2c(=O)[nH]c3ccccc32)CC1)c1cccc(F)c1	–	–	–	–	–	–
OCCC1CN(Cc2cnc(-c3ccc(Cl)cc3)nc2)CCN1C1CCCCC1 (stereo unspecified)	–	–	–	–	30	–
CCOC(=O)C1CCCN(C(=O)COc2ccccc2F)C1 (stereo unspecified)	–	–	–	–	–	–
COc1ccc(C2=CCCC2)c(OC)c1	–	–	–	–	–	–
CCN(CC)S(=O)(=O)c1cc(NC(=O)c2ccc(-n3cncn3)c([N+](=O)[O-])c2)ccc1C	–	–	–	–	–	–
N#C/C(=N\Nc1ccccc1)C(N)=S	–	–	–	–	–	–
CCN(CC)S(=O)(=O)c1ccc(Oc2ccccc2)c(N)c1	–	–	–	–	–	–
CCC(C)n1c(NC(=O)c2ccccc2)c(C#N)c2nc3ccccc3nc21 (stereo unspecified)	19	–	–	–	–	–
CN(CC(=O)Nc1cccc(F)c1)C(=O)CCC1CCCCC1	–	–	18	–	–	–
Cc1oc2c(CN3CCCC3)c(O)ccc2c(=O)c1-c1ccc(Br)cc1	–	–	–	–	–	70.5
COc1ccc2nc(SCC(=O)Nc3cc(OC)c(OC)cc3C(=O)O)c(C)cc2c1	–	–	–	–	–	–
O=C(Nc1ccc(NC(=O)c2ccco2)nc1)c1cccnc1	–	–	21.2	–	–	–
CCOC(=O)c1ccc(N=c2sc(C(=O)OC)cc(=O)n2Cc2ccco2)cc1	–	–	–	–	–	–
O=C(NC1CCCCCCC1)c1cc(COc2ccc3ncccc3c2)on1	–	–	–	–	36	34
CN(C)c1ccc(/C=C2\SC(=S)N(Nc3ncc(C(F)(F)F)cc3Cl)C2=O)cc1	–	–	–	–	31.2	34.8
Cc1cc(/C=C2\NC(=S)N(C)C2=O)ccc1N1CCCC1	–	138.5	–	81.8	58.9	44.9
O=C(NCc1ccc(Cl)cc1)c1ccc(-c2ccccc2C(F)(F)F)o1	–	–	–	–	–	–
O=c1[nH]c(C2CCN(S(=O)(=O)c3ccccc3)CC2)nc2c1nnn2Cc1cccc(Cl)c1	–	–	–	–	–	83
CC1=C(C(=O)N(C)C)CC(CC(=O)NCCCCc2ccccc2)C(=O)N1CCCN1CCCC1=O (stereo unspecified)	–	–	21.9	–	–	–
COC(=O)C1=CN(c2ccc(C(C)(C)C)cc2)C(N)=C(C#N)C1c1cccc2ccccc12 (stereo unspecified)	–	–	–	–	–	–
